Assay results as given in ChEMBL document CHEMBL1138607, “Synthesis of novel thiourea, thiazolidinedione and thioparabanic acid derivatives of 4-aminoquinoline as potent antimalarials” (Bioorg Med Chem Lett, 2009).
Converted amounts (≈) assume the structure as drawn.

Legend:
Plasmodium falciparum = test: Antimalarial activity against chloroquine-sensitive Plasmodium falciparum 3D7 after 72 hrs by SYBR Green assay; details: 3D7, 72 h
[1] = Selectivity index, ratio of IC50 for african green monkey (Cercopithecus aethiops) Vero cells to IC50 for Plasmodium falciparum 3D7; assay type: toxicity, cell-based; details: read-out: Ratio IC50
Procedure, shortened: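 P. falciparum 3D7 was tested by SYBR Green I fluorescence at 0.5% parasitaemia: two-fold dilutions from 500 ng/mL (seven concentrations), duplicate wells, 72 h, then lysis buffer with dye. Vero cells (1 × 10⁴/well) got MTT after 72 h with compound. Each IC₅₀ came from non-linear regression dose–response curves; selectivity index is the Vero/3D7 ratio.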

Plasmodium yoelii [2] = test: Antiplasmodial activity as reduced parasitaemia against chloroquine-resistant Plasmodium yoelii N67 infected Swiss mice (Mus musculus) at 50 mg/kg/day intraperitoneal dose after 10 days; assay type: functional; set-up: scale not given: the % may be the effect or the level left
Procedure, shortened: (§1)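 Swiss mice inoculated on day 0 with 1×10⁶ P. yoelii N-67 parasitized RBC. Groups of five received 50 mg/kg/day intraperitoneally, once daily on days 0–3, as aqueous suspensions with a few drops of Tween 80. Parasitaemia read from thin blood smears. Percent suppression calculated from the group mean against untreated infected controls.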

Plasmodium yoelii [3] = test: Antiplasmodial activity as reduced parasitaemia against chloroquine-resistant Plasmodium yoelii N67 infected Swiss mice (Mus musculus) at 50 mg/kg/day after 4 days; assay type: functional; set-up: scale not given: the % may be the effect or the level left
Procedure, shortened: as §1

Plasmodium yoelii [4] = test: Antiplasmodial activity as reduced parasitaemia against chloroquine-resistant Plasmodium yoelii N67 infected Swiss mice (Mus musculus) at 10 mg/kg/day peroral dose after 4 days; assay type: functional; set-up: scale not given: the % may be the effect or the level left; details: route oral
Procedure, shortened: (§2)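 Swiss mice inoculated on day 0 with 1×10⁶ P. yoelii N-67 parasitized RBC. […] Parasitaemia read from thin blood smears. Percent suppression calculated from the group mean against untreated infected controls.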

Plasmodium yoelii [5] = test: Antiplasmodial activity as reduced parasitaemia against chloroquine-resistant Plasmodium yoelii N67 infected Swiss mice (Mus musculus) at 10 mg/kg/day peroral dose over 10 days; assay type: functional; set-up: scale not given: the % may be the effect or the level left; details: route oral
Procedure, shortened: as §2

SMILES | IC50 (Plasmodium falciparum) | selectivity ratio [1] | Activity (Plasmodium yoelii [2]) | Activity (Plasmodium yoelii [3]) | Activity (Plasmodium yoelii [4]) | Activity (Plasmodium yoelii [5])
S=C(NCCNc1ccnc2cc(Cl)ccc12)Nc1ccccc1 | 0.00922 µg/mL (≈ 0.0258 µM) | 997 | – | – | – | –
S=C(NCCNc1ccnc2cc(Cl)ccc12)Nc1ccccc1Cl | 0.0205 µg/mL (≈ 0.0524 µM) | 332 | – | – | – | –
C=CCN1C(=O)C(=O)N(CCCNc2ccnc3cc(Cl)ccc23)C1=S | 0.0548 µg/mL (≈ 0.141 µM) | 80.4 | – | – | – | –
O=C1C(=O)N(c2ccccc2Cl)C(=S)N1CCCNc1ccnc2cc(Cl)ccc12 | 0.0397 µg/mL (≈ 0.0864 µM) | 122 | – | – | – | –
O=C1C(=O)N(c2ccccc2Cl)C(=S)N1CCNc1ccnc2cc(Cl)ccc12 | 0.199 µg/mL (≈ 0.448 µM) | 3.36 | – | – | – | –
O=C1C(=O)N(c2ccccc2)C(=S)N1CCCNc1ccnc2cc(Cl)ccc12 | 0.151 µg/mL (≈ 0.354 µM) | 65.5 | – | – | – | –
CCCCN1C(=O)C(=O)N(CCCNc2ccnc3cc(Cl)ccc23)C1=S | 0.0697 µg/mL (≈ 0.172 µM) | 27.2 | – | – | – | –
CCCCNC(=S)NCCNc1ccnc2cc(Cl)ccc12 | 0.00607 µg/mL (≈ 0.018 µM) | 750 | 50.5% | 99.27% | – | –
C=CCNC(=S)NCCNc1ccnc2cc(Cl)ccc12 | 0.0261 µg/mL (≈ 0.0814 µM) | 668 | – | – | – | –
S=C(NCCCNc1ccnc2cc(Cl)ccc12)Nc1ccccc1 | 0.01 µg/mL (≈ 0.027 µM) | 968 | – | – | – | –
CCCCNC(=S)NCCCNc1ccnc2cc(Cl)ccc12 | 0.0118 µg/mL (≈ 0.0337 µM) | 600 | – | – | – | –
S=C(NCCCNc1ccnc2cc(Cl)ccc12)Nc1ccccc1Cl | 0.0102 µg/mL (≈ 0.0251 µM) | 1110 | – | 16.82% | – | –
O=C1S/C(=N\c2ccccc2)N(CCNc2ccnc3cc(Cl)ccc23)C1=O | 0.0295 µg/mL (≈ 0.0718 µM) | 605 | – | – | – | –
C=CCNC(=S)NCCCNc1ccnc2cc(Cl)ccc12 | 0.042 µg/mL (≈ 0.125 µM) | 582 | – | – | – | –
C=CC/N=C1\SC(=O)C(=O)N1CCNc1ccnc2cc(Cl)ccc12 | 0.0324 µg/mL (≈ 0.0865 µM) | 603 | – | – | – | –
CCCC/N=C1\SC(=O)C(=O)N1CCCNc1ccnc2cc(Cl)ccc12 | 0.011 µg/mL (≈ 0.0272 µM) | 256 | – | – | – | –
C=CC/N=C1\SC(=O)C(=O)N1CCCNc1ccnc2cc(Cl)ccc12 | 0.112 µg/mL (≈ 0.287 µM) | 475 | – | – | – | –
O=C1C(=O)N(c2ccccc2)C(=S)N1CCNc1ccnc2cc(Cl)ccc12 | 0.119 µg/mL (≈ 0.29 µM) | 118 | – | – | – | –
O=C1S/C(=N\c2ccccc2Cl)N(CCNc2ccnc3cc(Cl)ccc23)C1=O | 0.0121 µg/mL (≈ 0.0272 µM) | 543 | – | 5.45% | – | –
O=C1S/C(=N\c2ccccc2)N(CCCNc2ccnc3cc(Cl)ccc23)C1=O | 0.011 µg/mL (≈ 0.026 µM) | 637 | – | – | – | –
CCCC/N=C1\SC(=O)C(=O)N1CCNc1ccnc2cc(Cl)ccc12 | 0.0174 µg/mL (≈ 0.0446 µM) | 480 | – | – | – | –
CCCCN1C(=O)C(=O)N(CCNc2ccnc3cc(Cl)ccc23)C1=S | 0.0331 µg/mL (≈ 0.0846 µM) | 406 | – | – | – | –
O=C1S/C(=N\c2ccccc2Cl)N(CCCNc2ccnc3cc(Cl)ccc23)C1=O | 0.0175 µg/mL (≈ 0.0381 µM) | 434 | – | – | – | –
C=CCN1C(=O)C(=O)N(CCNc2ccnc3cc(Cl)ccc23)C1=S | 0.104 µg/mL (≈ 0.278 µM) | 141 | – | – | – | –
CCN(CC)CCCC(C)Nc1ccnc2cc(Cl)ccc12 (centres undefined) [CHLOROQUINE] | – | – | – | – | 99.05% | 73.92%
